This is one part of a sample in which hits are shown more often than they occur.
HUVEC prolif 384 – blocks proliferation of human endothelial cells | HUVEC proliferation, CellTiter-Glo luminescence, 72 h; stronger effect = lower value | viability, % at 10 µM (by protocol) | AID 648 | hit rate 1.1% among 86,000;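 active = viability at or below 30%; inactive = viability above 30%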;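 also: 100% = median luminescence of DMSO-only cell control wells on each plate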
Lung fibro prol – blocks proliferation of human lung fibroblasts; viability, % at 10 µM; LL 47 human lung fibroblast viability, ATP luminescence; stronger effect = lower value; hit rate 1.1% among 85,000;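 active = viability at or below 50% in the single dose screen; inactive = viability above 50%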;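 also: compound exposure lasted 72 h before the ATP readout; 100% = median luminescence of untreated cell-only wells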
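Signal: luminescent ATP detection, CellTiter-Glo; assay system: LL 47 human lung fibroblasts; input: 1,150 cells/well; incubation: overnight cell rest, 72 h compound treatment at 37 °C; measure: % viability versus median cells-only luminescence; medium: IMEM growth medium with 15% fetal bovine serum; dosing: compound addition at 0.1% DMSO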
HCT116 PTEN-null – growth suppressors of cells with PTEN tumor suppressor deletion; HCT116 PTEN-null viability, CellTiter-Glo, 60 h; stronger effect = lower value; viability, % at 10 µM; hit rate 1.2% among 140,000; AID 827;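 active = viability at or below a set limit, 4 SD under the median of all tested compounds, cut at about 3.7% in these data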;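 also: PTEN knockout HCT116 line with beta catenin targeted HCT116 as companion control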
H69AR growth 86K – growth inhibitors of human H69AR lung tumor cells | viability, % at 10 µM | H69AR lung tumor viability, ATP luminescence, 72 h; stronger effect = lower value | hit rate 6% among 85,000;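 active = viability at or below 40%; inactive = viability above 40%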;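 also: multidrug resistant small cell line overexpressing MRP-1 efflux transporter; 100% = mean luminescence of untreated control wells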
HCT116 bCat-KO – beta-catenin-lacking colon tumor cell growth suppression. HCT116 beta-catenin knockout viability, CellTiter-Glo, 60 h; stronger effect = lower value. viability, % at 10 µM. hit rate 1.5% among 140,000;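 active = viability at or under a set limit, the compound median less 4 SD, cut at about 6% in these data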;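 also: 0% = Hyamine 1622 control at 20 µM and 100% = untreated cell control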
The depositor's hits bear a star; . = not tested or not shown.

SMILES	HUVEC prolif 384	Lung fibro prol	HCT116 PTEN-null	H69AR growth 86K	HCT116 bCat-KO
COc1ccc(C(C)C)cc1S(=O)(=O)n1cnc(C)c1	64.3	90.6	44.9	27.4*	52.3
O=C(COC(=O)CCc1c[nH]c2ccccc12)NC(c1ccccc1)c1ccccc1	.	.	97.4	.	94.8
O=C(Cn1c(-c2cncs2)nc2ccccc21)NCCc1ccccc1	100.6	98.7	86.1	17.8*	99.8
Cc1cccc2c1N(CCCOc1ccc(C(C)(C)C)cc1)C(=O)C2=O	1.6*	90.6	85.6	0.8*	86.8
CC(C)CC(=O)NCCCCc1ccccc1	.	.	83.4	.	90.3
Cc1sc2c(=O)n3c(nc2c1C(=O)NC1CCCCC1)CCCCC3	88.5	94.5	71.8	38.7*	70.1
Cc1cc(Cl)ccc1OCCCC(=O)NO	92.1	81.5	77.0	3.1*	67.2
COC(=O)Nc1ccc(S(=O)(=O)Nc2cccc3ccccc23)cc1	79.8	.	86.3	35.5*	86.6
C=CCn1c(=O)/c(=C/c2cc(OC)c(OC)c(OC)c2)s/c1=C(/C#N)c1nc2ccccc2n1C	49.8	54.8	55.7	10.0*	47.5
CCCCC(CC)CNC(=O)c1cccs1 (stereo not drawn)	117.0	102.5	92.9	105.6	88.7
O=C(N/N=C\c1ccc(Cl)s1)c1ccc(Cn2cccn2)o1	.	.	101.4	.	92.8
COc1cc(NC(=O)Cn2c(=O)n(-c3cccc(C)c3)c(=O)c3c(C)c(C)sc32)cc(OC)c1	.	.	63.0	.	89.7
CN(C1=C(NC(=O)c2ccc(Cl)cc2)C(=O)c2ccccc2C1=O)c1ccccc1	.	.	1.6*	.	1.6*
Cc1cc([N+](=O)[O-])cnc1NC(C)c1ccccc1 (stereo not drawn)	.	.	99.5	.	98.5
O=C(Nc1ccc(C(=O)OC[C@@H]2CCCN3CCCC[C@H]23)cc1)c1cccc(Br)c1	.	.	96.6	.	91.7
N#CC(c1ccc(F)cc1)c1ccc(C(=O)c2ccc(F)cc2)cc1 (stereo not drawn)	71.1	96.0	28.4	98.4	14.7
Cc1ccc(NC(=O)C(C)c2ccc([N+](=O)[O-])cc2)cc1Cl (stereo not drawn)	.	.	46.2	.	57.8
CN1CC(c2ccc(Cl)c(Cl)c2)[C@@]2(COc3ccccc3C2=O)[C@@]12C(=O)Nc1ccccc12 (stereo partly drawn)	.	.	2.9*	.	4.7*
Cc1cc(C)n(-c2nc3c(c(=O)[nH]c(=O)n3C)n2CC(O)COc2ccc(Cl)cc2Cl)n1 (stereo not drawn)	47.6	72.5	21.6	13.2*	25.1
COc1ccc(/C=C/C(=O)NC(=S)NNC(=O)c2ccco2)cc1	43.1	62.8	42.9	31.5*	36.0
O=C(CN1CCCCC1)Nc1ccc(NC(=O)c2ccccc2Cl)cc1Cl	.	.	91.8	.	86.3
COc1cccc2c1C(=O)C=C(C)C2=O	.	.	2.9*	.	1.8*
CC(C)=N/N=C1/NC(=O)C(CC(=O)Nc2cc(Cl)ccc2C)S1 (stereo not drawn)	.	.	93.0	.	99.6
COCCCNCCOCCOc1ccc(Cl)cc1C(C)(C)C	.	.	1.1*	.	0.9*
CC1CCN(C(=O)c2cc3ccccc3c(=O)o2)CC1	.	.	96.0	.	104.0
SMILES	HUVEC prolif 384	Lung fibro prol	HCT116 PTEN-null	H69AR growth 86K	HCT116 bCat-KO
CCn1c(SCC(=O)N/N=C/c2ccc(OC)c(OC)c2)nc2ccccc21	.	.	99.4	.	96.5
COc1ccc(C2C=C(c3ccc(C)c(C)c3)Nc3ncnn32)c(OC)c1OC (stereo not drawn)	61.8	62.2	38.9	25.0*	40.4
Cc1cccc(NC(=S)N2CCOCC2)c1C	.	.	104.8	.	93.2
CCOC(=O)c1ccccc1OCc1cc(/C=N/n2cncn2)ccc1OC	81.3	99.1	74.1	33.6*	82.4
O=c1[nH]c2c(cc1CNCCN1CCOCC1)c(-c1cccc(F)c1)nn2-c1ccccc1	31.9	90.8	.	45.1	.
CCOc1ccc(-c2csc(/C(C#N)=C\c3ccc(O)c([N+](=O)[O-])c3)n2)cc1	.	.	4.5	.	5.5*
CCOC(=O)C(NC(=O)CCC(=O)Nc1ccc(S(N)(=O)=O)cc1)C(O)c1ccccc1 (stereo not drawn)	99.3	.	96.5	31.6*	96.0
COc1ccc(C(=O)Nc2sc(C)c(C)c2CN2CC(C)OC(C)C2)cc1 (stereo not drawn)	.	.	74.8	.	79.7
COc1ccc(-c2nnc(SC(C)C(=O)Nc3cccc(Cl)c3)o2)cc1 (stereo not drawn)	107.7	99.5	64.6	89.9	64.2
CC(C)(C)CC(C)(C)NCC(O)COc1c(F)cc(Br)cc1F (stereo not drawn)	98.6	76.2	25.9	9.7*	13.1
CCOc1ccc(C2=Nn3c(nnc3-c3ccc(OC)cc3)SC2)cc1	48.9	49.5*	20.4	14.1*	22.0
Clc1ccc2nnnc(-c3ccccc3)c2c1	.	.	3.1*	.	3.7*
CCOC(=O)C(Oc1ccc(=O)n(-c2ccccc2)n1)C(C)=O (stereo not drawn)	94.6	98.9	103.2	96.0	99.7
Cc1[nH]c2ccc(-c3nnc(SCC(=O)c4ccc(F)cc4)o3)cc2c1C	69.5	87.3	61.9	25.9*	24.4
CCCCCCCOC(=O)C[N+](C)(C)CCOC1CC2CCC1(C)C2(C)C (stereo not drawn)	.	.	1.3*	.	1.6*
CCc1cccc2c(C=C(C#N)C#N)cn(CC(=O)N3CCCCCC3)c12	.	.	83.8	.	82.8
CCOC(=O)c1cccc(NC(=O)CSc2nc3ccccc3c(=O)n2CC)c1	70.2	79.3	79.8	40.0*	81.0
COc1cccc(OC)c1/C(O)=C(\C#N)c1nc2ccccc2[nH]1	88.0	91.4	89.4	26.5*	83.8
O=C(CCN1C(=O)c2ccccc2C1=O)N1CCN(C2c3ccccc3-c3ccccc32)CC1	.	.	98.9	.	85.0
Cc1cccc(Nc2nc(NCCCN3CCOCC3)nc(N)c2[N+](=O)[O-])c1	.	.	62.3	.	56.0
O=C(COC(=O)COc1ccccc1Cc1ccccc1)Nc1cccnc1Cl	.	.	93.2	.	98.9
Cc1cc(Cl)c(S(=O)(=O)NC2CCCC2)cc1OCC(=O)NC1CCCCC1	69.2	109.6	34.8	96.3	30.7
O=C(NCCc1c[nH]c2ccccc12)c1ccc([N+](=O)[O-])cc1	.	.	97.1	.	88.3
Cc1ccc2nc(NC(=O)c3cccc(-c4cc5ccccc5oc4=O)c3)sc2c1	.	.	2.2*	.	3.0*
CCOCCCNS(=O)(=O)c1cc(Br)cc2c1N(C(=O)C1CC1)CC2	104.7	105.7	97.4	86.9	97.7
SMILES	HUVEC prolif 384	Lung fibro prol	HCT116 PTEN-null	H69AR growth 86K	HCT116 bCat-KO
Cc1ccc(C(c2nnnn2C2CCCC2)N2c3ccccc3CC2C)cc1 (stereo not drawn)	.	.	48.8	.	54.9
CCCCN(C)S(=O)(=O)c1cc(Br)cc2c1N(C(=O)C1CC1)CC2	76.7	91.8	41.7	31.4*	25.2
Cc1ccccc1NC(=S)Nc1ccc(Br)cc1	.	.	82.1	.	80.2
O=S(=O)(c1ccc(N2CCCC2c2nc3ccccc3s2)nc1)N1CCOCC1 (stereo not drawn)	97.2	88.3	87.5	22.6*	90.5
CCOC(=O)c1ccc(NC(=O)CCc2nc(-c3ccc(C)cc3)no2)cc1	29.7*	95.4	40.1	83.6	26.7
C/C(=N\NC(=O)c1cccc(S(=O)(=O)Nc2ccccc2Cl)c1)c1ccc(-n2ccnc2)cc1	.	.	83.4	.	89.9

From PubChem BioAssay
